How the values were obtained:
[1] = system: Mus musculus; assay: Antipsychotic activity using locomotor activity (LMA)-inverted screen test in mice (i.p. admin.); format: functional; conditions: ip, read-out: MED
Method in brief: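 Unfasted male Swiss-Webster mice, 20–30 g, nine per dose; ip 1 h before testing in 0.2% methocel, 10 mL/kg; 10, 30, 100 mg/kg, three replicates. Inverted-screen falloff over 60 s, then photocell locomotion for 60 min versus vehicle. MED = lowest dose giving >60% locomotor inhibition with <60% falloff.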

[2] = Minimal effective dose required for signs of EPS in cebus monkeys; format: functional; conditions: read-out: MED
[3] = species on record: Rattus norvegicus; assay: The compound was tested for inhibition of sidman avoidance in rat; format: functional
Method in brief: (§1)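 Mature male Long-Evans rats or squirrel monkeys trained on a modified Sidman avoidance lever schedule with 0.5-s shock; 6-h sessions, given orally. Response expressed as % inhibition of nondrug avoidance responding, each animal its own control. At least three doses, four animals each, sessions at least 1 week apart; ED50 by nonlinear regression.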

[4] = The compound was tested for its ability to induced catalepsy in squirrel monkeys; format: functional
Method in brief: (§2)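 Adult squirrel monkeys, 600–1000 g, fasted overnight, oral dosing with at least 1 week between dosings. Observed hourly for at least 6 h and at 24 h. Four animals per dose, at least three doses; ED50 by nonlinear regression for quantal data.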

[5] = The compound was tested for inhibition of sidman avoidance in squirrel monkeys; format: functional; method in brief: as §1
[6] = species on record: Rattus norvegicus; assay: The compound was tested for its ability to induced catalepsy in rats; format: functional
Method in brief: (§3)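 Fasted male Long-Evans hooded rats, 180–220 g, used once; oral intubation, suspended in 0.2% methylcellulose if insoluble. At least three doses, eight rats per dose. Forepaws placed on a horizontal rod 11.5 cm high, read every 30 min for 1 h then hourly to 6 h, 24 h if needed. Partial scores summed; ED50 by nonlinear regression.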

[7] = species on record: Rattus norvegicus; assay: Activity against the suppression of high base line self stimulation with electrodes in the medial forebrain of the posterior hypothalamus of male hooded rats (Peroral admin.); format: functional; conditions: po
Method in brief: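 Male hooded rats with electrodes in the medial forebrain bundle of the posterior hypothalamus; rapid high base-line self-stimulation rates served as base lines. Oral dosing, behaviour recorded continuously on cumulative recorders. Active if base-line rate was reduced by 50% for 1.5 h or more. Four rats per dose; ED50 by computer analysis (linear regression from doses bracketing the ED50).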

[8] = system: Rattus norvegicus; assay: The compound was tested (after peroral administration) for its ability to induce catalepsy in rats; format: functional; conditions: po; method in brief: as §3
[9] = target: T1, Adrenergic receptor alpha-1 (Rattus norvegicus, UniProt P15823+P23944+P43140)
T1 sequence (P15823 whole entry): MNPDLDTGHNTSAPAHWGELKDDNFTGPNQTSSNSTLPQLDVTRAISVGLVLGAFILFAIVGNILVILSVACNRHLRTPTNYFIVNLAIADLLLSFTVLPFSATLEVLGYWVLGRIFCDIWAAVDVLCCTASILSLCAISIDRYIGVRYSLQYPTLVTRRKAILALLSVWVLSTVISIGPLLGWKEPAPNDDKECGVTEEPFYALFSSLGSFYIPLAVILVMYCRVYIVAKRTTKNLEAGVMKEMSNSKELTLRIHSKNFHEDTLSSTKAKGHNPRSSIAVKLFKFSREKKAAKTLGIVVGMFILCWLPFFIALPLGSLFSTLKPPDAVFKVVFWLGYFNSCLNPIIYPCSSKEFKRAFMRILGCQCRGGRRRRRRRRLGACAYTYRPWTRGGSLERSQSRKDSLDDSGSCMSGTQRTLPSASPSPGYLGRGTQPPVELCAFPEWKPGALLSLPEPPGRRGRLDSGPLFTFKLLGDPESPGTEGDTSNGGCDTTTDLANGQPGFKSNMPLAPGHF
T1 sequence (P23944 whole entry): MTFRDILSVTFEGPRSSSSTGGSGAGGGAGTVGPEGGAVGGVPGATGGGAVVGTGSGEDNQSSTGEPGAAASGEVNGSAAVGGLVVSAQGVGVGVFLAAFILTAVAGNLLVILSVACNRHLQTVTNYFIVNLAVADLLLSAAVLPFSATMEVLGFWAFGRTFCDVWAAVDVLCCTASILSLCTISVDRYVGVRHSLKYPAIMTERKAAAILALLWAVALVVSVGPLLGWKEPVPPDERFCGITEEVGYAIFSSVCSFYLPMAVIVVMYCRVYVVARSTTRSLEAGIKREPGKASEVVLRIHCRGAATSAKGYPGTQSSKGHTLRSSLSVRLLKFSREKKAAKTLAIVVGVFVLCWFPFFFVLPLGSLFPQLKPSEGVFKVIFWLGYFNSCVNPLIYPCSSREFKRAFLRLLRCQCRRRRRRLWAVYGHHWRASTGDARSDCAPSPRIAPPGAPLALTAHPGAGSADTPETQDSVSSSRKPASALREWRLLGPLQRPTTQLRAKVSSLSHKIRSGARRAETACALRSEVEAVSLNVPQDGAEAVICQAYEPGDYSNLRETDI
T1 sequence (P43140 whole entry): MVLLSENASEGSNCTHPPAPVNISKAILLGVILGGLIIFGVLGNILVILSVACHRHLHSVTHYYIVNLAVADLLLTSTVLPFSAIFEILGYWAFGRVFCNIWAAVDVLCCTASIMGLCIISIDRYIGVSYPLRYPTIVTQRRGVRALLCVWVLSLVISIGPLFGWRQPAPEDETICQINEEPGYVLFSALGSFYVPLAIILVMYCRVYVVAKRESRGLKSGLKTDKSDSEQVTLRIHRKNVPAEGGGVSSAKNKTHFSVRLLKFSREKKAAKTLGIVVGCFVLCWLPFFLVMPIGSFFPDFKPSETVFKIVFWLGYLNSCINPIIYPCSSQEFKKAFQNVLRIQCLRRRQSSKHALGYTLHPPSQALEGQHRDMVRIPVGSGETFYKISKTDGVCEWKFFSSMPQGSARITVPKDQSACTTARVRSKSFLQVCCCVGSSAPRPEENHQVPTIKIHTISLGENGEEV

[10] = The compound was tested (after peroral administration) for its ability to induced catalepsy in squirrel monkeys; format: functional; conditions: po; method in brief: as §2
[11] = Minimal effective dose (after peroral administration) required for signs of EPS in cebus monkeys; format: functional; conditions: po; read-out: MED
[12] = system: Rattus norvegicus; assay: The compound was tested (after peroral administration) for inhibition of sidman avoidance in rat; format: functional; conditions: po; method in brief: as §1
[13] = The compound was (after peroral administration) tested for inhibition of sidman avoidance in squirrel monkeys; format: functional; conditions: po; method in brief: as §1
[14] = target: Muscarinic acetylcholine receptor; assay: The compound was tested for inhibition of [3H]QNB binding to Muscarinic acetylcholine receptor; format: protein assay

Compound	minimal effective dose [1]	ED50 [7]	ED50 [8]	further results
O=C(CCCN1CCC(O)(c2ccc(Cl)cc2)CC1)c1ccc(F)cc1 [HALOPERIDOL]	0.3 mg/kg	0.14 mg/kg	0.1 mg/kg	minimal effective dose [2]: 0.3 mg/kg; ED50 [3]: 0.3 mg/kg; ED50 [4]: 2 mg/kg; ED50 [5]: 0.26 mg/kg; ED50 [6]: 0.47 mg/kg
O=C1N(CC2CC2)CN(c2ccccc2)C12CCN(CCCN(c1ccc(F)cc1)c1ccc(F)cc1)CC2	30 mg/kg	8.39 mg/kg	200 mg/kg	
O=C1N(Cc2ccccc2)CN(c2ccccc2)C12CCN(CCCN(c1ccc(F)cc1)c1ccc(F)cc1)CC2	> 100 mg/kg			
CC(C)c1ccc(N2CNC(=O)C23CCN(CCCN(c2ccc(F)cc2)c2ccc(F)cc2)CC3)cc1	> 100 mg/kg			
O=C(CCCN1CCC2(CC1)C(=O)NCN2c1ccccc1)c1ccc(F)cc1 [SPIPERONE]	< 10 mg/kg	1.28 mg/kg	10.8 mg/kg	
O=C1NCN(c2ccccc2F)C12CCN(CCCN(c1ccc(F)cc1)c1ccc(F)cc1)CC2		> 16 mg/kg		
Cc1ccc(N2CNC(=O)C23CCN(CCCN(c2ccc(F)cc2)c2ccc(F)cc2)CC3)cc1	≤ 10 mg/kg	> 16 mg/kg		
CCN(CC)CCN1CN(c2ccccc2)C2(CCN(CCCN(c3ccc(F)cc3)c3ccc(F)cc3)CC2)C1=O	≤ 10 mg/kg	5.65 mg/kg	138 mg/kg	
O=C1NCN(c2ccc(F)cc2)C12CCN(CCCN(c1ccc(F)cc1)c1ccc(F)cc1)CC2	≤ 10 mg/kg	0.55 mg/kg	4.5 mg/kg	
O=C1N(COCc2ccccc2)CN(c2ccccc2)C12CCN(CCCN(c1ccc(F)cc1)c1ccc(F)cc1)CC2	100 mg/kg	> 16 mg/kg		
C=CCN1CN(c2ccccc2)C2(CCN(CCCN(c3ccc(F)cc3)c3ccc(F)cc3)CC2)C1=O	≤ 10 mg/kg	1.06 mg/kg	22 mg/kg	
CN1CCN(C2=Nc3cc(Cl)ccc3Nc3ccccc32)CC1 [CLOZAPINE]	10 mg/kg			minimal effective dose [2]: > 30 mg/kg; ED50 [3]: 14.4 mg/kg; ED50 [4]: > 50 mg/kg; ED50 [5]: 4.1 mg/kg; ED50 [6]: 133 mg/kg
O=C1N(CO)CN(c2ccccc2)C12CCN(CCCN(c1ccc(F)cc1)c1ccc(F)cc1)CC2	< 10 mg/kg	0.89 mg/kg	11 mg/kg	
CN(C)CCCN1CN(c2ccccc2)C2(CCN(CCCN(c3ccc(F)cc3)c3ccc(F)cc3)CC2)C1=O		16 mg/kg	200 mg/kg	
O=C1NCN(c2cccc(F)c2)C12CCN(CCCN(c1ccc(F)cc1)c1ccc(F)cc1)CC2	30 mg/kg	0.78 mg/kg	4.1 mg/kg	
O=C1NCN(c2ccc(Cl)cc2)C12CCN(CCCN(c1ccc(F)cc1)c1ccc(F)cc1)CC2	30 mg/kg	2 mg/kg		
O=C1NCN(c2ccccc2)C12CCN(CCCN(c1ccc(F)cc1)c1ccc(F)cc1)CC2	5 mg/kg		81 mg/kg	IC50 [9]: > 1000 nM; ED50 [10]: 30 mg/kg; minimal effective dose [11]: 2.5 mg/kg; ED50 [12]: 2.8 mg/kg; ED50 [13]: 1.7 mg/kg; IC50 [14]: > 100 nM
COc1ccc(N2CNC(=O)C23CCN(CCCN(c2ccc(F)cc2)c2ccc(F)cc2)CC3)cc1	30 mg/kg	> 16 mg/kg		
CN1CN(c2ccccc2)C2(CCN(CCCN(c3ccc(F)cc3)c3ccc(F)cc3)CC2)C1=O	≤ 10 mg/kg	2.84 mg/kg	33 mg/kg	
O=C1NCN(c2cccc(C(F)(F)F)c2)C12CCN(CCCN(c1ccc(F)cc1)c1ccc(F)cc1)CC2	> 100 mg/kg			
CN1CN(c2cccc(C(F)(F)F)c2)C2(CCN(CCCN(c3ccc(F)cc3)c3ccc(F)cc3)CC2)C1=O	30 mg/kg	> 16 mg/kg		
CC(=O)OCN1CN(c2ccccc2)C2(CCN(CCCN(c3ccc(F)cc3)c3ccc(F)cc3)CC2)C1=O	< 10 mg/kg	1.03 mg/kg	17 mg/kg	
CN1CN(c2ccc(F)cc2)C2(CCN(CCCN(c3ccc(F)cc3)c3ccc(F)cc3)CC2)C1=O	≤ 10 mg/kg	0.96 mg/kg	54 mg/kg	
